In one data set the test system is SW-620. As to the kind of experiment: Cytotoxicity against human SW-620 cells assessed as reduction in cell viability after 72 hrs by MTT assay. Format: functional, cell-based. The following applies: SW-620, 72 h. In outline:
(§1)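 Cells seeded at 5000/well and precultured 1 day. HCT116 grown in McCoy's 5A + 10% FBS; SW620 and HEK293 in DMEM + 10% FBS; CCD18Co in DMEM + 15% FBS. Compounds from 0.1 M DMSO stocks were tested at 10^-10 to 10^-4 mol/L in sixplicate: HCT116 and HEK293 for 48 h, SW620 and CCD18Co for 72 h, at 37 °C, 5% CO2. MTT (5 mg/mL) added for 4 h, then A570 read; IC50 estimated.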

For data set [1], the system named is HCT-116. As to the kind of experiment: Cytotoxicity against human HCT-116 cells assessed as reduction in cell viability after 48 hrs by MTT assay. The following applies: HCT-116, 48 h. The format is functional, cell-based. The method in brief:
as §1

A short description of data set [2]: Toxicity in BALB/c nude mouse xenografted with human HCT-116 cells assessed as reduction in body weight at 5 mg/kg, ip administered once for every 7 days for 14 days relative to control. Format: organism-based. Details: scale not given: the % may be the effect or the level left. The following applies: in vivo, 336 h, time 14 day. The method in brief:
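HCT116 s.c. xenografts in male BALB/c nude mice, n = 6 per group. Dosing was ip once every 7 days for 2 weeks in DMSO/castor oil/ethanol/saline; vehicle controls got solvent. Body weight recorded every other day or every three days. Weight loss taken at day 14. Mean ± SD.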

The nature of data set [3]: Toxicity in BALB/c nude mouse xenografted with human HCT-116 cells assessed as necrosis in liver at 5 mg/kg, ip administered once for every 7 days for 14 days by H and E staining based assay. Format: organism-based. The conditions noted are these: in vivo, 336 h, time 14 day. In outline: (§2)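 At the end of the 14-day ip xenograft study (HCT116, BALB/c nude), heart and liver were collected from vehicle and molar-equivalent dose groups. Tissues fixed in 10% formalin in PBS and stained with H&E. Liver examined at 400×, heart at 100×.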

Data set [4] can be described thus: Toxicity in BALB/c nude mouse xenografted with human HCT-116 cells assessed as disordered myocardial fiber in heart at 5 mg/kg, ip administered once for every 7 days for 14 days by H and E staining based assay. Format: organism-based. The conditions noted are these: in vivo, 336 h, time 14 day. The method in brief:
as §2

Data set [5] has as its system HCT-116. As to the kind of experiment: Antitumour activity against human HCT-116 cells xenografted in BALB/c nude mouse assessed as tumour growth inhibition at 5 mg/kg, ip administered once for every 7 days for 14 days relative to control. Format: functional. The conditions noted are these: HCT-116, ip, 336 h, time 14 day, read-out: TGI. The method in brief: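 Male BALB/c nude mice received s.c. HCT116 cells (2 × 10^6 in 0.2 mL PBS). Once tumours reached 100-200 mm3, mice were randomized into groups of six. Dosing was ip, 0.1 mL/10 g, once every 7 days, in DMSO 0.5%/castor oil 5%/ethanol 5%/saline 89.5%; vehicle controls got solvent. Caliper volume V = L×W²×0.52 read every 2-3 days. Tumours excised and weighed on day 14.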
(In general: Xenograft models place foreign cells or tissue in a host animal.)

In the next data set the test system is HEK293. As to the kind of experiment: Cytotoxicity against HEK293 cells assessed as reduction in cell viability after 48 hrs by MTT assay. Format: cell-based. The following applies: Homo sapiens, HEK293, 48 h. In outline: as §1
A general note: Tetrazolium dyes change colour on reduction, which living cells bring about.

A further data set deals with CCD-18Co. As to the kind of experiment: Cytotoxicity against human CCD-18Co cells assessed as reduction in cell viability after 72 hrs by MTT assay. The format is cell-based. The method in brief: as §1
A short description of data set [6]: Toxicity in BALB/c nude mouse xenografted with human HCT-116 cells assessed as inflammatory cell invasion in heart at 5 mg/kg, ip administered once for every 7 days for 14 days by H and E staining based assay. Format: organism-based. The following applies: in vivo, 336 h, time 14 day. The method in brief:
as §2

The results in this text go back to ChEMBL document CHEMBL4680238, “Novel octapeptide-DTX prodrugs targeting MMP-7 as effective agents for the treatment of colorectal cancer with lower systemic toxicity” (Eur J Med Chem, 2020).

One may read the IC50 as the concentration at which inhibition is half-maximal. Take `CC(=O)O[C@@]12CO[C@@H]1C[C@H](O)[C@@]1(C)C(=O)[C@H](O)C3=C(C)[C@@H](OC(=O)[C@H](O)[C@@H](NC(=O)OC(C)(C)C(F)(F)F)c4ccccc4)C[C@@](O)([C@@H](OC(=O)c4cccc(F)c4)[C@H]21)C3(C)C`: the IC50 in the data set on SW-620 came to 280 nM; in the data set with HCT-116 [1], 0.1 nM; with HEK293, 360 nM; in the data set on CCD-18Co it was 17.1 µM. Besides, the Activity in data set [2] is reported as 9.5%; in data set [3], “Toxic”; in [4], “Toxic”; in [6] it was “Toxic”. Further, the inhibition in vivo at 5 mg/kg with HCT-116 [5] stood at 41.9%.
